Publication PMC10432377 (Journal of Applied Glycoscience, 2023)

Tests used:
Format in all cases: biochemical, Lacticaseibacillus casei
Conditions in all cases: 80 mM sodium acetate pH 4.0, 37 °C
[1] = tested on: LBCZ_0230; assay: D-galactose release, L-arabinose/D-galactose assay kit
Method in brief: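 Recombinant C-terminally His6-tagged enzyme was expressed in E. coli BL21(DE3) and Ni²⁺-affinity purified. Lacto-N-biose I or galacto-N-biose at 0.1-2 mM was reacted with enzyme at 37 °C for 10 min. Reactions were stopped at 80 °C for 3 min and D-galactose was quantified. Km came from Michaelis-Menten nonlinear regression, as mean ± SD of three independent experiments.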

[2] = tested on: LBCZ_0230; assay: o-nitrophenol release, A400
Method in brief: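 The enzyme was C-terminally His6-tagged, expressed in E. coli BL21(DE3) and purified on Ni²⁺ affinity. Protein was quantified by amino acid analysis. o-Nitrophenyl β-D-galactopyranoside at 0.05-1 mM was incubated with enzyme at 37 °C for 10 min and stopped with 1 M Na₂CO₃. Released o-nitrophenol was read at A400. Km was fitted by nonlinear Michaelis-Menten regression from three independent experiments (mean ± SD).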

[3] = tested on: LBCZ_0230; assay: p-nitrophenol release, A400
Method in brief: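 Purified recombinant His6-tagged enzyme (E. coli BL21(DE3), Ni²⁺ column) was assayed on p-nitrophenyl β-D-galactopyranoside over 0.0125-0.5 mM. Incubation ran at 37 °C for 10 min and was quenched with 1 M Na₂CO₃. p-Nitrophenol was measured at A400. Km was obtained by nonlinear Michaelis-Menten fitting, as mean ± SD of three independent experiments.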

Structure (SMILES)	Km [1] [µM]	further results
CC(=O)N[C@H]1C(O)O[C@H](CO)[C@@H](O)[C@@H]1O[C@@H]1O[C@H](CO)[C@H](O)[C@H](O)[C@H]1O (stereo partly shown) [LNB]	238 ± 5	–
O=[N+]([O-])c1ccccc1O[C@@H]1O[C@H](CO)[C@H](O)[C@H](O)[C@H]1O [oNPGal]	–	Km [2]: 50.1 ± 2.3 µM
O=[N+]([O-])c1ccc(O[C@@H]2O[C@H](CO)[C@H](O)[C@H](O)[C@H]2O)cc1 [pNPGal]	–	Km [3]: 20.9 ± 1.3 µM
CC(=O)N[C@H]1C(O)O[C@H](CO)[C@H](O)[C@@H]1O[C@@H]1O[C@H](CO)[C@H](O)[C@H](O)[C@H]1O (stereo partly shown) [GNB]	707 ± 18	–
